# Most compounds without a hit are left out; they make up all but 2.9% or so of the library.
# ATG4B inhibitor: ATG4B protease inhibitors, primary screen, biochemical, fluorescence, uHTS; Cysteine protease ATG4B (Homo sapiens), Q9Y4P1; ATG4B cleavage of LC3-PLA2, NBD-HPC fluorescence, 1 h; inhibition, % at 8.33 µM; 340,000 compounds, 0.51% hits; AID 504462, 2011; in the data active = inhibition above about 40%
# mABHD4 FP: ABHD4 inhibitors, primary screen, biochemical, fluorescence polarization, mouse | (Lyso)-N-acylphosphatidylethanolamine lipase (Mus musculus), Q8VD66 | purified mABHD4, FP-Rh probe fluorescence polarization | inhibition, % at 8.92 µM | 370,000 compounds, 0.54% hits | AID 720543, 2013;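 active = inhibition exceeding the mean over every tested compound plus 3 SD, cut at about 30% in these data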;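 also: 0% = plate median of compound wells and 100% = S159A mutant with DMSO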
#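 Test system: mouse ABHD4 enzyme, wild type. Reagent: FP-Rh fluorescent activity-based probe, added after compound pre-incubation. Timing: pre-incubation 45 min, probe exposure 60 min, at 25 °C. Technique: FP readout, ex 525 nm / em 598 nm. Benchmarks: high control S159A mutant with DMSO, low control median of compound wells.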
# TCR-CD3 inh: inhibitors of human TCR-CD3 interaction, primary screen, biochemical, fluorescence, TAMRA-labeled TCR probe; T-cell receptor (TCR); inhibition, % at 9.4 µM; 360,000 compounds, 0.37% hits; AID 651800, 2012; in the data active = inhibition above about 19%;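 also: recombinant mutant TCR 2C K166C tagged with TAMRA read by polarization; 0% = receptor in buffer alone and 100% = receptor with positive control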
# PRMT1 inh: PRMT1 methyltransferase inhibitors, primary screen, biochemical, fluorescence polarization; Protein arginine N-methyltransferase 1 (Homo sapiens), Q99873; recombinant PRMT1, activity-based probe fluorescence polarization; inhibition, % at 2.79 µM; 370,000 compounds, 1.3% hits; AID 652257, 2013;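 active = inhibition above about 21% made by adding two undisclosed values, limit read from the data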
# Target sequence (Q99873 whole entry, looked up): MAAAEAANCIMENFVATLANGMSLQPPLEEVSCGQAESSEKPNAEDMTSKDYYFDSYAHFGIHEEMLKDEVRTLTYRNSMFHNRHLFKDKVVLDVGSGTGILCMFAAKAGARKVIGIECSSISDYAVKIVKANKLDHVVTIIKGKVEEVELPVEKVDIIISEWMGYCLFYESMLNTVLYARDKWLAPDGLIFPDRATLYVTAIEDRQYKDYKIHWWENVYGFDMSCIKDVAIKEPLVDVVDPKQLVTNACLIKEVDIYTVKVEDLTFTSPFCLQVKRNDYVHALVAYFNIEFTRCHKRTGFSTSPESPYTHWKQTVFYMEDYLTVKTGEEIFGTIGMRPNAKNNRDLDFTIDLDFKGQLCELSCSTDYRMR
# SIAE inh: human SIAE inhibitors, primary screen, biochemical, fluorescence polarization, FP-Rh probe, 1536-well HTS. Sialate O-acetylesterase (Homo sapiens), Q9HAT2. SIAE FP-Rh probe binding. inhibition, % at 9.66 µM. 370,000 compounds, 0.69% hits;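 active = inhibition above a cutoff: mean of compounds within the control limits plus 3 SD of those, cut at about 17% in these data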;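 also: 0% = plate median of compound wells and 100% = probe without SIAE protein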
# HTRA1 inh: HTRA1 serine protease inhibitors, primary screen, biochemical, fluorescence polarization, HTS; Q92743; AID 504803, 2011; 340,000 compounds, 0.5% hits; recombinant HTRA1, FP-rhodamine activity-based probe; inhibition, % at 5.96 µM; in the data active = inhibition above about 36%;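 also: 0% = enzyme with DMSO and 100% = wells lacking enzyme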
# mABHD4 conf: ABHD4 inhibitors, retest, confirmation, biochemical, fluorescence polarization, mouse; shares compounds with mABHD4 FP; 1,800 compounds, 55% hits; purified mABHD4, FP-Rh probe fluorescence polarization; inhibition, % at 8.92 µM;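 active = mean inhibition across replicates above the hit cutoff set in the primary screen, cut at about 30% in these data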;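 also: 0% = wild-type ABHD4 with DMSO and 100% = catalytically dead S159A mutant with DMSO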
# The depositor's hits bear a star; . = not tested or not shown; + = active, no number; ! = not confirmed by another sample.
SMILES,ATG4B inhibitor,mABHD4 FP,TCR-CD3 inh,PRMT1 inh,SIAE inh,HTRA1 inh,mABHD4 conf
O=C(CSc1n[nH]c(=O)[nH]c1=O)Nc1ccc2c(c1)C(=O)c1ccccc1C2=O,-5,38*,16,5,-3,5,56*
N#Cc1ccccc1S(=O)(=O)N1CCN(CC(O)CN2CCOCC2)CC1 (configuration not stated),-3,38*,-3,2,6,1,12
Cc1ccc(C(C)C)c(OCC(=O)NC(=S)Nc2ccccc2N2CCOCC2)c1,5,-9,6,4,-13,-5,.
Cc1cc(C(=O)O)ccc1-n1c(C)cc(/C=C(/C#N)C(=O)Nc2ccccc2)c1C,7,46*,4,9,-1,.,3
COc1ncnc2sc(-c3ccccc3)cc12,-3,-6,-2,-1,5,-8,.
O=S1(=O)c2ccc(Br)cc2OC[C@@H](Cc2ccccc2)N1Cc1cn(Cc2ccccc2)nn1,.,-5,.,-3,-6,.,.
CCCCCn1nnnc1C1c2ccccc2OCC(=O)N1Cc1ccco1 (configuration not stated),.,0,.,-1,-2,.,.
Nc1cccc2[nH]c(=O)c3ccccc3c12,-8,31*,3,6,16,9,12
Cc1ccc(N=CC2=C(O)CC(C)(C)CC2=O)nc1,-2,2,-3,-3,1,-2,.
Cc1ccccc1NC(=O)CSc1nnc(-c2ccco2)n1N,-6,2,2,10,-6,-2,.
O=C(COc1ccccc1)N=C1SC2CS(=O)(=O)CC2N1c1ccc(F)cc1 (configuration not stated),11,34*,4,1,4,4,0
Cc1cc(NCCCCCCCNc2cc(C)nc3cc([N+](=O)[O-])ccc23)c2ccc([N+](=O)[O-])cc2n1,24,32*,-10,-3,4,8,40*
Cc1cn(-c2cc(NC(=O)c3ccc(C)c(Nc4nccc(-c5cccnc5)n4)c3)cc(C(F)(F)F)c2)cn1,.,-1,.,-3,-2,.,.
O=C(Nc1ccccc1F)c1ccc2c(c1)CCN2S(=O)(=O)c1ccccc1,34,80*,2,-1,-10,-32,-21
CC(=O)C1=C(C)NC2=C(C(=O)c3ccccc32)C1c1ccccc1 (configuration not stated),-5,41*,2,3,9,12,83*
CCOC(=O)CN1C(=O)CSc2ccc(S(=O)(=O)N3CCCC3)cc21,-5,35*,0,0,-3,6,-6
N#C/C(=C\c1ccc(O)c([N+](=O)[O-])c1)c1nc2ccccc2s1,-13,30*,14,5,-50,17,71*
O=C1NC2(CCCC2)Oc2ccccc21,-10,0,3,0,-6,.,.
CCCCCCCCN1C(=O)[C@@H](CC(=O)NCCc2ccccc2OC)C[C@@]2(C(=O)OC)C1=C[C@H](COCc1ccccc1)O[C@@H]2C,.,0,.,0,0,.,.
COC(=O)[C@@]12CCCCC3=C1N(CCC3)C(=O)[C@H]2CC(=O)NCC1CCCCC1,.,2,.,0,-2,.,.
c1ccc2c(-c3ccc(OCCN4CCCCC4)cc3)c(-c3ccsc3)sc2c1,2,40*,-2,-2,2,-12,26
CC(C)(C)c1ccc(-c2csc(N3CCC(C(N)=O)CC3)n2)cc1,.,35*,.,2,4,.,37*
C/C(=N\Nc1ccc(C(=O)O)cc1)c1ccc2c(c1)Nc1ccccc1S2,28,43*,0,3,16,35,77*
COc1cc(OC)cc(C(=O)Nc2nc(CC(=O)NCc3ccc(F)cc3)cs2)c1,0,43*,-8,1,0,-45,35*
O=C(O)c1cccc(-c2ccc(/C=N/Nc3ccc([N+](=O)[O-])cc3)o2)c1,0,39*,-2,-4,-9,4,53*
